According to ChEMBL document CHEMBL1134669, “N-Succinyl-(beta-alanyl-L-leucyl-L-alanyl-L-leucyl)doxorubicin: an extracellularly tumor-activated prodrug devoid of intravenous acute toxicity” (2001):

Legend:
Mus musculus [1] = assay: Effect of heparin pretreatment on the acute toxicity when 0 IU of heparin administered; Activity as % of animals; format: functional
In short: (§1)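 Male OF-1 mice; heparin (low molecular weight, 0, 4000 or 8000 IU in 0.9% NaCl, filter-sterilized) given ip or iv 1 h before iv bolus of prodrug in 0.9% NaCl (10 µL/g body weight) at 172.4 µmol/kg. Acute toxicity scored as % of animals; survival time recorded in days. At least 3 animals per experiment.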

Mus musculus [2] = assay: Minimum survival time after heparin pretreatment to mice at 0 IU of heparin administered
Mus musculus [3] = assay: Maximum survival time after heparin pretreatment to mice at 8000 IU of heparin administered intraperitoneally; format: functional; in short: as §1
Mus musculus [4] = assay: Maximum survival time after heparin pretreatment to mice at 4000 IU of heparin administered intraperitoneally; format: functional; in short: as §1
Mus musculus [5] = assay: Effect of heparin pretreatment on the acute toxicity when 8000 IU of heparin administered ip; format: functional; in short: as §1
Mus musculus [6] = assay: Effect of heparin pretreatment on the acute toxicity when 4000 IU of heparin administered ip; Activity as % of animals; format: functional; in short: as §1
Mus musculus [7] = assay: Maximum survival time after heparin pretreatment to mice at 4000 IU of heparin administered intravenously; format: functional; in short: as §1
Mus musculus [8] = assay: Effect of heparin pretreatment on the acute toxicity when 4000 IU of heparin administered iv; Activity as % of animals; format: functional; in short: as §1

Compound	Acute toxicity (Mus musculus [1]) [%]	min survival time (Mus musculus [2]) [days]	MST (Mus musculus [3]) [days]	MST (Mus musculus [4]) [days]	Acute toxicity (Mus musculus [5]) [%]	Acute toxicity (Mus musculus [6]) [%]	MST (Mus musculus [7]) [days]	Acute toxicity (Mus musculus [8]) [%]
COc1cccc2c1C(=O)c1c(O)c3c(c(O)c1C2=O)C[C@@](O)(C(=O)CO)C[C@@H]3O[C@H]1C[C@H](NC(=O)[C@H](CC(C)C)NC(=O)[C@H](C)NC(=O)[C@H](CC(C)C)NC(=O)CCNC(=O)CCC(=O)[O-])[C@H](O)[C@H](C)O1.[Na+]	0	9						
CC(O)C(=O)O.COc1cccc2c1C(=O)c1c(O)c3c(c(O)c1C2=O)C[C@@](O)(C(=O)CO)C[C@@H]3O[C@H]1C[C@H](NC(=O)[C@H](CC(C)C)NC(=O)[C@H](C)NC(=O)[C@H](CC(C)C)NC(=O)CCN)[C@H](O)[C@H](C)O1	100	0	11	9	0	37	11	33
